IC50 and Activity data for 15 molecules are collected here from ChEMBL document CHEMBL1833941, “Structural requirement of arylindolylpropenones as anti-bladder carcinoma cells agents” (Bioorg Med Chem, 2011).

The subject of assay [1] is RT-112. Nature of the assay: Antiproliferative activity against human RT112 cells after 48 hrs by MTT assay. The format is functional, cell-based. The note with it: RT-112, 48 h. In outline:
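RT112 bladder carcinoma cells in RPMI 1640 with 10% FCS and 2 mM glutamine, 37 °C, 5% CO2. Seeded 3×10^3 cells/well, treated after 24 h with a concentration series for 48 h; DMSO vehicle control. MTT 3 h at 37 °C, formazan dissolved in DMSO, A570 with 650 nm reference. Survival relative to vehicle (100%); IC50 from dose-response curves; triplicates, three independent experiments.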

Assay [2] concerns RT-112. Nature of the assay: Induction of apoptosis in human RT112 cells assessed as hypodiploid DNA at sub-G1 phase after 48 hrs by propidium iodide-staining-based flow cytometry. The format is functional, cell-based. In outline:
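Same PI/RNase flow cytometry as the cell cycle work in RT112 cells, with treatment extended to 48 h. Apoptosis scored as a hypodiploid (sub-G1) DNA peak; DMSO vehicle as control.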
For orientation: Flow cytometry measures light scatter and fluorescence of single cells or particles in a stream.

In assay [3] the test system is RT-112. Nature of the assay: Cell cycle arrest in human RT112 cells by accumulation of cells at G2+M phase at 3 uM after 24 hrs by propidium iodide-staining-based flow cytometry (reference value: 14%). The format is functional.
The subject of assay [4] is RT-112. Nature of the assay: Cell cycle arrest in human RT112 cells by accumulation of cells at G1 phase at 3 uM after 12 hrs by propidium iodide-staining-based flow cytometry (reference value: 69%). The format is functional.
Assay [5] has as its system RT-112. Nature of the assay: Cell cycle arrest in human RT112 cells by accumulation of cells at G2/M phase at 3 uM after 12 hrs by propidium iodide-staining-based flow cytometry (reference value: 14%). It counts as functional.
For assay [6], the system named is RT-112. Nature of the assay: Cell cycle arrest in human RT112 cells by accumulation of cells at S phase at 3 uM after 12 hrs by propidium iodide-staining-based flow cytometry (reference value: 17%). It counts as functional.
The subject of assay [7] is RT-112. Nature of the assay: Cell cycle arrest in human RT112 cells by accumulation of cells at G2+M phase at 4 uM after 12 hrs by propidium iodide-staining-based flow cytometry (reference value: 14%). The format is functional.
Assay [8] relates to RT-112. Nature of the assay: Cell cycle arrest in human RT112 cells by accumulation of cells at G2+M phase at 4 uM after 24 hrs by propidium iodide-staining-based flow cytometry (reference value: 14%). The format is functional.

Calls of active or inactive are those of the source. No cut-off for these calls is given here.

As for `Cn1cc(/C=C/C(=O)c2cn(C)c3ccccc23)c2ccccc21`, in the assay with RT-112 [1], half-maximal inhibition (IC50) required 63 µM.
Still for that read-out and setting: the result for `COc1cc(OC)c(/C=C/C(=O)c2cn(C)c3ccc(C(=O)O)cc23)c(OC)c1` reads 86.1 µM.
Still for that read-out and setting: the result for `CN1CCN(c2ccc(/C=C/C(=O)c3cn(C)c4ccccc34)cc2)CC1` reads 11.7 µM; that for `CN1CCN(c2ccccc2/C=C/C(=O)c2cn(C)c3ccccc23)CC1`, 26.4 µM.
Consider `Cn1cc(C(=O)/C=C/c2c(Cl)cccc2Cl)c2ccccc21`, for which inhibition in the assay on RT-112 [1] was half-maximal at 7.8 µM (IC50). Compared with the last molecule, the IC50 is about 3.4-fold lower.
Still for that read-out and setting: with `COc1ccc(/C=C/C(=O)c2cn(C)c3ccccc23)c(OC)c1` the figure was 57.7 µM.
With `COc1cc(OC)c(/C=C/C(=O)c2cn(C)c3ccccc23)c(OC)c1`, the outcome in the assay with RT-112 [2] and with RT-112 [3] was Active. Further, the Activity with RT-112 [4] was determined as 16%; in the assay with RT-112 [5], 74%. In the assay with RT-112 [1], inhibition was half-maximal at 3.2 µM (IC50). Moreover, in the assay with RT-112 [6], the result was inactive.
For the molecule `Cn1cc(C(=O)/C=C/c2ccccc2F)c2ccccc21`, the IC50 (in general, the concentration at which inhibition is half-maximal) in the assay with RT-112 [1] was 28.7 µM.
Still for that read-out and setting: with `CN(C)c1ccc(/C=C/C(=O)c2cn(C)c3ccccc23)cc1` the figure was 7.5 µM; with `Cn1cc(C(=O)/C=C/c2ccccc2)c2ccccc21`, 30.6 µM.
Take `Cn1ccc2cc(/C=C/C(=O)c3cn(C)c4ccccc34)ccc21`: the result in the assay with RT-112 [2] was Active. For the same molecule, the Activity in the assay on RT-112 [7] was 65%; in the assay with RT-112 [8], 34%. The molecule also registered a concentration for half-maximal inhibition (IC50) in the assay with RT-112 [1] of 4 µM.
Regarding `COc1cc(OC)c(/C=C/C(=O)c2cn(C)c3ccc(OC)cc23)c(OC)c1`, the outcome with RT-112 [2] and with RT-112 [3] was Active. The Activity is given as 5% in the assay on RT-112 [4] and 91% in the assay on RT-112 [5]. The IC50 in the assay with RT-112 [1] is 3.1 µM. Further, the result in the assay on RT-112 [6] was inactive.
For `COc1cc(OC)c(C(=O)/C=C/c2ccc3c(ccn3C)c2)c(OC)c1`, the half-inhibitory concentration (IC50) in the assay on RT-112 [1] turned out to be 54.3 µM.
In the case of `COc1cc(/C=C/C(=O)c2cn(C)c3ccccc23)cc(OC)c1OC`, the IC50 in the assay on RT-112 [1] was 42.4 µM.
Regarding `COc1cccc(OC)c1/C=C/C(=O)c1cn(C)c2ccccc12`, it took 47.4 µM to reach half-maximal inhibition in the assay on RT-112 [1] (IC50).
